Experimental data as given in ChEMBL document CHEMBL3600382, “A-ring substituted 17β-arylsulfonamides of 17β-aminoestra-1,3,5(10)-trien-3-ol as highly potent reversible inhibitors of steroid sulfatase” (Bioorg Med Chem, 2015).

Assays:
[1] = test system: SK-MEL-2; assay: Cytotoxicity against human SK-MEL-2 cells; format: functional
[2] = test system: T47D; assay: Cytotoxicity against human T47D cells; format: functional
[3] = test system: OVCAR-3; assay: Cytotoxicity against human OVCAR3 cells; format: functional
[4] = test system: CAKI-1; assay: Cytotoxicity against human Caki1 cells; format: functional
[5] = test system: M14; assay: Cytotoxicity against human M14 cells; format: functional
[6] = test system: SK-OV-3; assay: Cytotoxicity against human SKOV3 cells; format: functional
[7] = test system: RXF 393; assay: Cytotoxicity against human RXF393 cells; format: functional
[8] = Cytotoxicity against human NCI-ADR-RES cells; format: functional
[9] = test system: KM12; assay: Cytotoxicity against human KM12 cells; format: functional
[10] = test system: HL-60(TB); assay: Cytotoxicity against human HL-60(TB) cells; format: functional
[11] = test system: IGROV-1; assay: Cytotoxicity against human IGROV1 cells; format: functional
[12] = test system: SN12C; assay: Cytotoxicity against human SN12C cells; format: functional
[13] = test system: A498; assay: Cytotoxicity against human A498 cells; format: functional
[14] = test system: PC-3; assay: Cytotoxicity against human PC3 cells; format: functional
[15] = test system: HOP-92; assay: Cytotoxicity against human HOP92 cells; format: functional
[16] = test system: NCI-H226; assay: Cytotoxicity against human NCI-H226 cells; format: functional
[17] = Cytotoxicity against human Hs578T cells; format: functional; details: Hs-578T
[18] = test system: MCF7; assay: Cytotoxicity against human MCF7 cells; format: functional
[19] = test system: SW-620; assay: Cytotoxicity against human SW620 cells; format: functional
[20] = test system: SNB-75; assay: Cytotoxicity against human SNB75 cells; format: functional
[21] = test system: SK-MEL-5; assay: Cytotoxicity against human SK-MEL-5 cells; format: functional
[22] = test system: RPMI-8226; assay: Cytotoxicity against human RPMI8226 cells; format: functional
[23] = test system: COLO 205; assay: Cytotoxicity against human COLO205 cells; format: functional
[24] = test system: 786-0; assay: Cytotoxicity against human 786-0 cells; format: functional
[25] = test system: OVCAR-5; assay: Cytotoxicity against human OVCAR5 cells; format: functional
[26] = test system: CCRF-CEM; assay: Cytotoxicity against human CCRF-CEM cells; format: functional
[27] = test system: A549; assay: Cytotoxicity against human A549 cells; format: functional
[28] = test system: NCI-H23; assay: Cytotoxicity against human NCI-H23 cells; format: functional
[29] = test system: UACC-62; assay: Cytotoxicity against human UACC62 cells; format: functional
[30] = test system: U-251; assay: Cytotoxicity against human U251 cells; format: functional
[31] = test system: MDA-MB-435; assay: Cytotoxicity against human MDA-MB-435 cells; format: functional
[32] = test system: MDA-MB-468; assay: Cytotoxicity against human MDA-MB-468 cells; format: functional
[33] = test system: HT-29; assay: Cytotoxicity against human HT-29 cells; format: functional
[34] = test system: SF-295; assay: Cytotoxicity against human SF295 cells; format: functional
[35] = test system: TK-10; assay: Cytotoxicity against human TK10 cells; format: functional
[36] = test system: ACHN; assay: Cytotoxicity against human ACHN cells; format: functional
[37] = test system: MDA-MB-231; assay: Cytotoxicity against human MDA-MB-231 cells; format: functional
[38] = test system: LOX IMVI; assay: Cytotoxicity against human LOXIMVI cells; format: functional
[39] = test system: SF-268; assay: Cytotoxicity against human SF268 cells; format: functional
[40] = test system: SF-539; assay: Cytotoxicity against human SF539 cells; format: functional
[41] = test system: BT-549; assay: Cytotoxicity against human BT549 cells; format: functional
[42] = test system: SR; assay: Cytotoxicity against human SR cells; format: functional
[43] = test system: HCC 2998; assay: Cytotoxicity against human HCC2998 cells; format: functional
[44] = test system: UACC-257; assay: Cytotoxicity against human UACC257 cells; format: functional
[45] = Cytotoxicity against human EKVX cells; format: functional
[46] = test system: OVCAR-8; assay: Cytotoxicity against human OVCAR8 cells; format: functional
[47] = target: T1, Steryl-sulfatase (Homo sapiens, UniProt P08842); assay: Inhibition of STS (unknown origin) using 4-MUS as substrate measured over 10 mins by fluorescence assay
T1 sequence (P08842 whole entry): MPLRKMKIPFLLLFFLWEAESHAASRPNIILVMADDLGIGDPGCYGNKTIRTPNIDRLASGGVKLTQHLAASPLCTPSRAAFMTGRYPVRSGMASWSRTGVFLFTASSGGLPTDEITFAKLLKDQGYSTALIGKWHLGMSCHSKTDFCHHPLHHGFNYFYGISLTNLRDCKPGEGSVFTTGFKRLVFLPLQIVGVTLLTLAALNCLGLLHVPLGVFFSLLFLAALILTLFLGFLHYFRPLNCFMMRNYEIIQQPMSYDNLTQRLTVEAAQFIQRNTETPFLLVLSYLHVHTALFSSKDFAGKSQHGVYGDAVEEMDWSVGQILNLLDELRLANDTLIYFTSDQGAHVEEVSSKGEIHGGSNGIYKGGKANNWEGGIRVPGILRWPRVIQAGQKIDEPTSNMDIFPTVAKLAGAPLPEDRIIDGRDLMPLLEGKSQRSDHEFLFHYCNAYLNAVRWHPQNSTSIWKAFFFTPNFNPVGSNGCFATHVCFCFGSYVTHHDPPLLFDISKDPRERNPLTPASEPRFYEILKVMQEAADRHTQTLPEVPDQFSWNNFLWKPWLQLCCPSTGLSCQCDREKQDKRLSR
How it was run: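 Purified STS (10 nM final) in 0.1 M Tris-HCl pH 7.0 containing Triton X-100, 4-MUS 200 µM final, and inhibitor at eleven concentrations (5 nM–5 µM). Ex 360/em 460 fluorescence read over 10 min at 24 °C, in quadruplicate, with no-enzyme controls. Vi/V0 from initial rates fit to a slope-factor equation. For tight binders, Ki app is the y-intercept of IC50 vs [E] (10–80 nM).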

[48] = test system: MOLT-4; assay: Cytotoxicity against human MOLT4 cells; format: functional
[49] = test system: NCI-H460; assay: Cytotoxicity against human NCI-H460 cells; format: functional
[50] = target: T1, Steryl-sulfatase; assay: Reversible inhibition of STS (unknown origin) using 4-MUS as substrate measured over 10 mins by fluorescence assay; details: read-out: Ki(app)
How it was run: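 Purified STS at 10 nM final with 200 µM 4-MUS in 0.1 M Tris-HCl pH 7.0 (enzyme stock contained Triton X-100). Eleven inhibitor levels, 5 nM–5 µM, were added from DMSO/buffer. 4-Methylumbelliferone fluorescence (ex 360, em 460 nm) was followed for 10 min at 24 °C, in quadruplicate, with no-enzyme controls. Vi/V0 initial rates were fitted for IC50. K_i^app was the IC50-vs-[E]T intercept at 10–80 nM STS.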

[51] = test system: MCF7; assay: Cytotoxicity against human MCF7 cells assessed as inhibition of cell growth at 10 uM after 96 hrs by Cell Titer 96 Aqueous One solution Cell proliferation assay relative to control; format: functional; details: MCF7, 96 h, read-out: GI

Q: For `C[C@]12CC[C@@H]3c4ccc(O)c([N+](=O)[O-])c4CC[C@H]3[C@@H]1CC[C@@H]2NS(=O)(=O)c1cccc(Br)c1`, which GI50 [1] is on record?
A: 1 µM

Q: What about the GI50 [2] of the same compound?
A: 2.5 µM

Q: And the GI50 [3]?
A: 1 µM

Q: And the GI50 [4]?
A: 1 µM

Q: What about the GI50 [5] of the same compound?
A: 1 µM

Q: What about the GI50 [6] of the same compound?
A: 1 µM

Q: What about the GI50 [7] of the same compound?
A: 1 µM

Q: And the GI50 [8]?
A: 1 µM

Q: What about the GI50 [9] of the same compound?
A: 1 µM

Q: And the GI50 [10]?
A: 1 µM

Q: What about the GI50 [11] of the same compound?
A: 1 µM

Q: And the GI50 [12]?
A: 1 µM

Q: And the GI50 [13]?
A: 1 µM

Q: And the GI50 [14]?
A: 1 µM

Q: What about the GI50 [15] of the same compound?
A: 1 µM

Q: What about the GI50 [16] of the same compound?
A: 1 µM

Q: What about the GI50 [17] of the same compound?
A: 2.1 µM

Q: And the GI50 [18]?
A: 1.9 µM

Q: What about the GI50 [19] of the same compound?
A: 1 µM

Q: What about the GI50 [20] of the same compound?
A: 1 µM

Q: And the GI50 [21]?
A: 1 µM

Q: What about the GI50 [22] of the same compound?
A: 1 µM

Q: What about the GI50 [23] of the same compound?
A: 1 µM

Q: And the GI50 [24]?
A: 1 µM

Q: What about the GI50 [25] of the same compound?
A: 1 µM

Q: What about the GI50 [26] of the same compound?
A: 1 µM

Q: What about the GI50 [27] of the same compound?
A: 1 µM

Q: And the GI50 [28]?
A: 1 µM

Q: And the GI50 [29]?
A: 1 µM

Q: What about the GI50 [30] of the same compound?
A: 1 µM

Q: And the GI50 [31]?
A: 1 µM

Q: What about the GI50 [32] of the same compound?
A: 2.2 µM

Q: What about the GI50 [33] of the same compound?
A: 1 µM

Q: And the GI50 [34]?
A: 1 µM

Q: What about the GI50 [35] of the same compound?
A: 1 µM

Q: What about the GI50 [36] of the same compound?
A: 1 µM

Q: And the GI50 [37]?
A: 1.5 µM

Q: What about the GI50 [38] of the same compound?
A: 1 µM

Q: And the GI50 [39]?
A: 1 µM

Q: And the GI50 [40]?
A: 1 µM

Q: What about the GI50 [41] of the same compound?
A: 1.6 µM

Q: And the GI50 [42]?
A: 1 µM

Q: What about the GI50 [43] of the same compound?
A: 1 µM

Q: What about the GI50 [44] of the same compound?
A: 1 µM

Q: And the GI50 [45]?
A: 1 µM

Q: And the GI50 [46]?
A: 1 µM

Q: And the IC50 [47]?
A: 0.012 µM

Q: What about the GI50 [48] of the same compound?
A: 1 µM

Q: And the GI50 [49]?
A: 1 µM

Q: Which results are given for `C[C@]12CC[C@@H]3c4ccc(O)c([N+](=O)[O-])c4CC[C@H]3[C@@H]1CC[C@@H]2NS(=O)(=O)c1cccc(C(F)(F)F)c1`?
A: GI50 [1]: 1 µM; GI50 [2]: 1.8 µM; GI50 [3]: 1 µM; GI50 [4]: 1 µM; GI50 [5]: 1 µM; GI50 [6]: 1 µM; GI50 [7]: 1 µM; GI50 [8]: 1 µM; GI50 [9]: 1 µM; GI50 [10]: 1 µM; GI50 [11]: 1 µM; GI50 [12]: 1 µM; GI50 [13]: 1 µM; GI50 [14]: 1 µM; GI50 [15]: 1 µM; GI50 [16]: 1 µM; GI50 [17]: 2.2 µM; GI50 [18]: 1.8 µM; GI50 [19]: 1 µM; GI50 [20]: 1 µM; GI50 [21]: 1 µM; GI50 [22]: 1 µM; GI50 [23]: 1 µM; GI50 [24]: 1 µM; GI50 [25]: 1 µM; GI50 [26]: 1 µM; GI50 [27]: 1 µM; GI50 [28]: 1 µM; GI50 [29]: 1 µM; GI50 [30]: 1 µM; GI50 [31]: 1 µM; GI50 [32]: 2.7 µM; GI50 [33]: 1 µM; GI50 [34]: 1 µM; GI50 [35]: 1 µM; GI50 [36]: 1 µM; GI50 [37]: 1.9 µM; GI50 [38]: 1 µM; GI50 [39]: 1 µM; GI50 [40]: 1 µM; GI50 [41]: 1.9 µM; GI50 [42]: 1 µM; GI50 [43]: 1 µM; GI50 [44]: 1 µM; GI50 [45]: 1 µM; GI50 [46]: 1 µM; IC50 [47]: 0.011 µM; GI50 [48]: 1 µM; GI50 [49]: 1 µM

Q: For `C[C@]12CC[C@@H]3c4ccc(O)c([N+](=O)[O-])c4CC[C@H]3[C@@H]1CC[C@@H]2NS(=O)(=O)c1ccc(-c2ccccc2)cc1`, which Ki [50] is on record?
A: 0.001 µM

Q: Which Ki [50] does the source give for `C[C@]12CC[C@@H]3c4ccc(O)c(F)c4CC[C@H]3[C@@H]1CC[C@@H]2NS(=O)(=O)c1cccc(C(F)(F)F)c1` here?
A: 0.0025 µM

Q: Which inhibition of growth at 10 µM [51] does the source give for `C[C@]12CC[C@@H]3c4ccc(O)cc4CC[C@H]3[C@@H]1CC[C@@]2(O)Cc1ccccc1` here?
A: 51%
